A short description of data set [1]: folding enthalpy; higher = less favourable; fluorescence melt of hairpins on a sequencing array, two-state fit. As to conditions: sodium 0.088 M. Put shortly: (§1)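 With Cy3 and quencher oligos annealed, library hairpins on a sequenced MiSeq flow cell were imaged for Cy3 fluorescence in 50 mM Na-HEPES pH 8.0, 25 mM NaCl, in 2.5 °C steps up to 60 °C. Melting temperature and folding enthalpy were derived from bootstrapped two-state fits of signals normalised to pre-quench Cy3 and to control constructs. Four replicates were combined by inverse variance, with fitted temperatures raised by 9.35 °C to match UV melts.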

The nature of data set [2]: melting temperature; fluorescence melt of hairpins on a sequencing array, two-state fit, raised by 9.35 °C to match UV melts. As to conditions: sodium 0.088 M. A digest of the protocol:
as §1

As for GGGCCCGAAAGGGATCCC ((((((....)))..))), the folding enthalpy in data set [1] is -14.9 kcal/mol. Further, the Tm in data set [2] stood at 56.6 °C.

As for GGGCCCGGAAACGAGCCC ((((.((....)).)))), in data set [1], the folding enthalpy is -47.5 kcal/mol. Besides, the Tm in data set [2] is 57.5 °C.

With GGGCCGCGAAAGCGCCCC (((.(((....))).))), the folding enthalpy in data set [1] is -12.4 kcal/mol. Also, the Tm in data set [2] came out at 68.8 °C.

On to GGGCCGGGAAACTGGCCC (((((.(....).))))), for which the folding enthalpy in data set [1] is -31.9 kcal/mol. In addition, in data set [2], the Tm amounted to 68.9 °C.

On to GGGCCTCCGAAAGGACCC (((..(((....)))))), for which the folding enthalpy in data set [1] is -21.2 kcal/mol. The Tm in data set [2] is 50.1 °C.

In the case of GGGCCTGGAAACAGGCTC (.(((((....))))).), the folding enthalpy in data set [1] is -15.9 kcal/mol. Moreover, in data set [2], the Tm worked out at 61.6 °C.

For the sequence GGGCGAACGAAAGTTCCC (((..(((....)))))), the folding enthalpy in data set [1] was -15.4 kcal/mol. Besides, the Tm in data set [2] came to 45.2 °C.

On to GGGCGACGAAAGTCACCC (((.(((....))).))), for which, in data set [1], the folding enthalpy was -43.3 kcal/mol. Moreover, the Tm in data set [2] turned out to be 61.8 °C.

GGGCGCACGAAAGTGCCC (((..(((....)))))): the folding enthalpy in data set [1] was -12.1 kcal/mol. In addition, the Tm in data set [2] is 57 °C.

Consider GGGCGCGAAAGCGAGCCC ((((((....)))..))), for which the folding enthalpy in data set [1] was -16.7 kcal/mol. Besides, the Tm in data set [2] amounted to 66.2 °C.

GGGCGCGAAAGCGATCCC ((((((....)))..))): the folding enthalpy in data set [1] is -14.3 kcal/mol. For the same sequence, the Tm in data set [2] came to 58.5 °C.

Turning to GGGCGCGAAAGCGCACCC ((((((....)))..))), in data set [1], the folding enthalpy was -9.21 kcal/mol. Besides, the Tm in data set [2] is 66.3 °C.

GGGCGCGAAAGCGGTCCC ((((((....)))..))): the folding enthalpy in data set [1] is -11.7 kcal/mol. For the same sequence, the Tm in data set [2] is 63.8 °C.

Regarding GGGCGGTCGAAAGACCCC (((..(((....)))))), the folding enthalpy in data set [1] is -15.3 kcal/mol. Further, the Tm in data set [2] was 53.9 °C.

In the case of GGGCGTCCGAAAGGACCC (((..(((....)))))), the folding enthalpy in data set [1] is -13.9 kcal/mol. In addition, the Tm in data set [2] worked out at 57.8 °C.

For the sequence GGGCGTGGAAACACACCC (((.(((....))).))), the folding enthalpy in data set [1] is -40.7 kcal/mol. The Tm in data set [2] was determined as 51.8 °C.

Consider GGGCGTGGAAACATGCCC ((((.((....)).)))), for which the folding enthalpy in data set [1] was -42.9 kcal/mol. In addition, the Tm in data set [2] came to 63.1 °C.

Take GGGCTACGAAAGTAACCC (((.(((....))).))): the folding enthalpy in data set [1] is -36.6 kcal/mol. Further, the Tm in data set [2] amounted to 52 °C.

GGGCTACGAAAGTACCC (((.(((....)))))): the folding enthalpy in data set [1] was -34.9 kcal/mol. Besides, the Tm in data set [2] was found to be 49.6 °C.

As for GGGCTAGGAAACTGGTCC ((.(.((....)).).)), the folding enthalpy in data set [1] was -33.6 kcal/mol. In addition, the Tm in data set [2] is 41 °C.

Consider GGGCTCGAAAGAGAGCCC ((((((....)))..))), for which, in data set [1], the folding enthalpy is -35.3 kcal/mol. Further, in data set [2], the Tm was determined as 66.2 °C.

For the sequence GGGCTCGAAAGAGCGCCC ((((((....)))..))), the folding enthalpy in data set [1] was -10.7 kcal/mol. The Tm in data set [2] was 56.6 °C.

As for GGGCTCGAAAGAGTTCCC ((((((....)))..))), the folding enthalpy in data set [1] is -21 kcal/mol. In addition, the Tm in data set [2] is 43.5 °C.

Consider GGGCTCGGAAACAAGCCC (((((.(....).))))), for which the folding enthalpy in data set [1] was -28.1 kcal/mol. For the same sequence, the Tm in data set [2] is 51.4 °C.

As to GGGCTCGGAAACGAACCC (((.(((....))).))), the folding enthalpy in data set [1] was -46.9 kcal/mol. In addition, in data set [2], the Tm was found to be 51 °C.

On to GGGCTGCGAAAGCATCCC (((.(((....))).))), for which the folding enthalpy in data set [1] was -34.5 kcal/mol. In addition, the Tm in data set [2] was determined as 55.2 °C.

Turning to GGGCTGGCGAAAGCCCCC (((..(((....)))))), the folding enthalpy in data set [1] is -12.9 kcal/mol. The Tm in data set [2] turned out to be 52.1 °C.

As for GGGCTTTCGAAAGAACCC (((..(((....)))))), the folding enthalpy in data set [1] was -40 kcal/mol. In addition, in data set [2], the Tm was 35.7 °C.

Regarding GGGGAACGAAAGTTTCCC (((.(((....))).))), the folding enthalpy in data set [1] was -36.8 kcal/mol. The Tm in data set [2] stood at 61.1 °C.

As for GGGGACCCGAAAGGGCCC (((..(((....)))))), the folding enthalpy in data set [1] is -16.4 kcal/mol. The Tm in data set [2] turned out to be 62.3 °C.

The values above are taken from the array DNA melting data of Ke et al. (doi:10.1101/2024.01.08.574731).
